# Efflux pump inh – blocks antifungal efflux pumps in multiplex yeast assay. S. cerevisiae Candida pump triplex, Nile Red efflux. inhibition, % at 10 µM. 330,000 compounds, 0.44% hits. AID 485275;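 active = plate passing quality check with inhibition over a set limit, or well fluorescence over plate mean plus 4 SD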;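 also: Nile Red retained in pooled yeast measured as flow cytometry median fluorescence; higher means more Nile Red kept so more efflux inhibition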
# SR-BI DiI-HDL act – activators of SR-BI mediated HDL lipid uptake; CHO ldlA[mSR-BI] cells, DiI-HDL uptake fluorescence, 3 h; 100 = double the neutral-control signal; activation, % at 12.5 µM; 320,000 compounds, 0.096% hits; AID 504775;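 active = mean replicate activation of at least 60% and every replicate at or above 60%; inconclusive = mean or all-replicate condition met, but not both; inactive = mean below 60% and not all replicates reaching 60%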
#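 system = CHO ldlA[mSR-BI] cells, LDL receptor-null, SR-BI overexpressing | medium = Ham's F12 with 0.5% BSA, HEPES 25 mM, pH 7.4 | probe or stimulus = DiI-HDL 10 µg/mL | compound dosing = single-point compound dose | incubation = compound exposure 3 h, 37 °C | technique = DiI fluorescence, bottom read | read-out = cell-associated DiI fluorescence as measure of HDL uptake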
# SR-BI DiI inh – mouse SR-BI HDL lipid transfer inhibition. 320,000 compounds, 0.96% hits. ldlA[mSR-BI] CHO cells, DiI-HDL uptake fluorescence, 3 h. inhibition, % at 12.5 µM. Q61009;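 active = mean replicate inhibition of at least 70% and a set share of replicates each scoring 70 or more; inconclusive = meets just one of the two criteria; inactive = fails both criteria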
# Target sequence (Q61009 whole entry, looked up): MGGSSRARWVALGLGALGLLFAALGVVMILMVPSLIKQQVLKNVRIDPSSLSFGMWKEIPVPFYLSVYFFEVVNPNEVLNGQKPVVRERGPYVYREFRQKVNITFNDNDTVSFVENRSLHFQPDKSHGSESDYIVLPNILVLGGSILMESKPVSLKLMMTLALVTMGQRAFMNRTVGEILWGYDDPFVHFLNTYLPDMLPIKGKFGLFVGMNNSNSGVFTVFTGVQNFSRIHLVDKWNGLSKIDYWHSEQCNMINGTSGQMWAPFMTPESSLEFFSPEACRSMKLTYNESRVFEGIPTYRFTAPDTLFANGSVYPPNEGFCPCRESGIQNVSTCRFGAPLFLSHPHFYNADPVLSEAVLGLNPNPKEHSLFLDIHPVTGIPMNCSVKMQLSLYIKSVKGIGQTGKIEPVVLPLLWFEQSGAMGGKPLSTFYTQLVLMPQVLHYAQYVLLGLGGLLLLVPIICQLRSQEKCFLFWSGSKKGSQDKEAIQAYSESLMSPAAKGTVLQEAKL
# FN deposit inh – fibronectin deposition inhibition; AH1F fibroblasts, Alexa488-fibronectin deposition fluorescence, overnight; 350,000 compounds, 0.086% hits; inhibition, % at 12.6 µM;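 active = mean inhibition across replicates of 30% or more, regardless of how many single replicates reach that level; inconclusive = mean under 30% yet at least half of replicates reach 30%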
#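 Measured by – fluorescence 485/525 nm · System – AH1F fibroblast monolayer, labelled fibronectin deposition · Amount – 10000 cells per well · Buffer or medium – serum-reduced DMEM (2% serum) · Doses – single dose, pinned · Also added – fluorescent fibronectin at 24 nM final · Schedule – 1 h cell attachment, overnight exposure to compound and label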
# CaV13 ICDI inh – Primary screen for inhibitors of IQ motif and Ca2+-dependent inactivation inhibitor domain binding in CACNA1D, Förster resonance energy transfer in living cells, … | HEK cells, CFP/YFP FRET ICDI-IQ, plate reader, 10 min; percent FRET-ratio fall versus neutral wells | inhibition, % at 12.3 µM | 340,000 compounds, 0.098% hits | AID 743397;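 active = mean replicate inhibition of at least 30% and at least 1% of replicates passing that level; inconclusive = only one of the two criteria is met; inactive = neither criterion is met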
# A number is an active result; - = inactive; ? = inconclusive; . = no result shown; + = active, no number. In the library only some 1.2% were active in any assay of this set; here they are far more common.
SMILES,Efflux pump inh,SR-BI DiI-HDL act,SR-BI DiI inh,FN deposit inh,CaV13 ICDI inh
C=CCCC(=O)Nc1nc(C)c(-c2csc(Nc3cccc(OC)c3)n2)s1,-,-,87,-,-
NC(=S)N/N=C/c1ccc(-c2cc(Cl)ccc2Cl)o1,-,-,99,.,-
C[C@@H]1COCn2nncc2CC[C@@H](Cc2ccccc2)C(=O)N1,.,.,.,-,.
Cc1cc(C)n(-c2ccc(C(=O)Nc3cccc([N+](=O)[O-])c3)cc2)n1,-,-,80,-,-
NC(=O)c1c(NC(=O)c2cccnc2)sc2c1CCCC2,-,-,-,-,-
CCOC(=O)C1=C(CN2CCOCC2)NC(=O)NC1c1cc(C)ccc1C (configuration not stated),-,-,-,-,-
Cc1cccc(OCC(=O)Nc2ccc3c(c2)nc(CCN2CCN(c4ccccn4)CC2)n3C)c1,-,-,73,-,-
COC(=O)c1cc(NC(=S)Nc2cc(Cl)cc(Cl)c2)cc(C(=O)OC)c1,-,-,86,-,-
Nc1ccc(C(=O)Nc2ccc(OC(F)(F)C(F)F)c(NC(=O)c3ccc(N)cc3)c2)cc1,-,-,76.9,-,-
COc1ccc(-c2oc3ccccc3c2C#Cc2cncn2C)cc1,-,-,79,-,-
Cc1ccc(S(=O)(=O)N2CCN(C(=O)COC(=O)/C=C/c3ccc(F)cc3)CC2)c(C)c1,-,-,-,-,-
COc1cc(Cl)cc(C(c2c(C(=O)O)[nH]c3ccccc23)c2c(C(=O)O)[nH]c3ccccc23)c1O,-,.,.,-,-
CNC[C@@H]1Oc2ccc(NC(C)=O)cc2CC(=O)N(C)C[C@H]1C,.,.,.,-,.
C[C@H](CO)N1C[C@H](C)[C@@H](CN(C)Cc2ccccc2)Oc2c(NC(=O)Cc3cn(C)c4ccccc34)cccc2C1=O,.,.,.,-,.
CCN(CC)C(=O)C1CCCN(c2ccc([N+](=O)[O-])cc2[N+](=O)[O-])C1 (configuration not stated),-,-,-,-,-
Cc1cc(C)c2nc(NNC(=O)c3ccc(S(=O)(=O)N4CCc5ccccc5C4)cc3)sc2c1,-,-,133,-,-
CC(C)C(=O)Nc1ccc2c(c1)C(=O)N(C)[C@@H]1CC[C@@H](CC(=O)Nc3ccccc3)O[C@@H]1CO2,.,.,.,-,.
CC[C@H]1C/C=C\C[C@H](c2ccc(OC)cc2OC)NC(=O)[C@H](C)CC(=O)N1,.,.,.,-,.
COCC(=O)Nc1ccc2c(c1)C(=O)N(C)C[C@H](OC)[C@@H](C)CN(C(=O)c1ccccc1)[C@@H](C)CO2,.,.,.,-,.
Cn1c(CSc2ncn[nH]2)nc2ccccc21,-,68,-,.,-
COc1ccc(NC(=O)Nc2ccc3c(c2)C(=O)N([C@H](C)CO)C[C@@H](C)[C@@H](CN(C)S(=O)(=O)c2ccc(Cl)cc2)OCCCC[C@H](C)O3)cc1,.,.,.,-,.
COc1cc(C(=O)Nc2ccc3c(c2)OCCO3)ccc1OC(F)F,-,-,78.6,-,-
CCc1ccc2c(c1)C(c1ccc(N3CCOCC3)cc1)=NNC(c1ccncc1)=N2,-,-,-,-,-
O=C(Nc1ccc(N2CCCC2)c(Cl)c1)c1ccco1,-,-,-,-,-
N#Cc1c(NC(=O)CN2CCCCC2)sc2c1CCC2,-,-,-,.,-
SMILES,Efflux pump inh,SR-BI DiI-HDL act,SR-BI DiI inh,FN deposit inh,CaV13 ICDI inh
O=C(N[C@H]1CC[C@@H](CCNC(=O)c2cnccn2)O[C@H]1CO)c1ccc2c(c1)OCO2,.,.,.,-,.
COc1cccc(NC(=O)CN(C)C(=O)c2cc(-c3ccc(C)o3)nc3ccccc23)c1,-,-,-,-,-
O=c1c2ccccc2c(C=Nc2ccc(Cl)cn2)c(O)n1-c1cc(Cl)ccc1N1CCOCC1,0.4,-,-,.,.
Cc1cc(-c2nc3cccnc3s2)ccc1NS(=O)(=O)c1cccs1,-,-,-,-,+
COC(=O)c1ccccc1NC(=S)N(Cc1ccc2c(c1)OCO2)Cc1cc2ccc(C)cc2[nH]c1=O,-,-,-,-,-
NC(=S)N/N=C/c1ccc(-c2cc(Cl)cc(Cl)c2)o1,-,-,78,.,-
CC(C)NC(=O)N1CC2(C1)[C@@H](c1ccccc1)[C@@H](CO)N2C(=O)C1CCC1,.,.,.,-,.
Cc1cc(Nc2ccccc2)nn1C(=O)c1ccccc1,-,-,-,-,-
COc1ccc(NC(=O)/C(C#N)=C/c2ccc(OCCN3CCOCC3)c(OC)c2)c(OC)c1,-,-,74.9,.,.
Fc1ccc(CN2C3CN(CC(F)(F)F)CC2C3c2ccc(Br)cc2)cc1 (configuration not stated),.,.,.,-,.
COc1cc2ccccc2cc1C(=O)NNC(=O)c1ccccc1O,-,-,129,-,-
Cc1ccc(C(=O)NNc2c3ccccc3nc3ccccc23)cc1,-,-,97,-,-
CCN1CCN(c2cc(-c3ccccc3)nc3cc(-c4cccc(F)c4)nn23)CC1,1.3,-,-,.,-
Cc1cccc(OCCCC(=O)Nc2ccc(S(=O)(=O)Nc3onc(C)c3C)cc2)c1,-,-,-,.,-
CN1\C(=C/C=C/C=C/C=[N+](C)C)C(C)(C)c2ccccc21,.,182,-,-,-
CCn1c(SCC(=O)Nc2ccc(NC(=O)c3ccco3)c(OC)c2)nc2ccccc2c1=O,-,-,-,-,-
COc1cc(NC(=O)c2ccccc2F)ccc1NC(=O)c1cc2ccccc2o1,-,-,87.2,-,-
Cc1ccc(NC(=O)c2cc(NC(=O)c3ccco3)ccc2N2CCOCC2)cc1Cl,-,-,73.6,.,-
Cc1c(C(=O)N2CCCCC2)sc(NC(=O)C2CC2)c1C#N,-,240.6,-,.,-
COc1cc(C(=O)N=c2sc3ccccc3n2C)cc(OC)c1OC,-,-,?,-,-
CCOC(=O)C1=C(CN2CCN(c3ccc(F)cc3)CC2)NC(=O)NC1c1cccs1 (configuration not stated),-,-,78.3,-,-
COc1ccc(C)cc1NC(=O)NNC(=O)c1cc2ccccc2cc1O,-,-,117,-,-
CSc1nsc2nc(=O)c(/C=C3\C(C)=Nc4ccc(C)cc43)c(N)n12,-,-,-,-,-
COc1cccc(CN2CCc3ccc(NC(=O)CCc4ccc(C)cc4)cc3C2)c1O,-,-,-,-,-
COc1ccc(CCNC(=O)c2ccc(OC)c(OC)c2)cc1OC,-,-,-,-,-
SMILES,Efflux pump inh,SR-BI DiI-HDL act,SR-BI DiI inh,FN deposit inh,CaV13 ICDI inh
Cc1ccc(Cn2c(SCC(=O)NCC3CCCO3)nc3ccsc3c2=O)cc1 (configuration not stated),-,60,-,-,-
C=CCn1c(NCCO)nc2sc3c(c2c1=O)CCC3,-,-,-,37,-
CN1/C(=C\C=O)C(C)(C)c2ccccc21,-,-,-,-,-
Cc1cnc(NC(=O)c2cc3c(C)nn(-c4ccccc4)c3s2)s1,-,-,76,.,-
C/C(=N/NC(=O)c1cccs1)c1c(C)[nH]n(-c2nc3ccccc3s2)c1=O,-,-,107,-,-
O=C1c2ccccc2C(=O)c2c(Nc3ccc(CCO)cc3)ccc(O)c21,-,-,93.3,-,-
COc1cc(NC(=O)c2ccc(Cl)cc2Cl)ccc1-c1cc2ccccc2oc1=O,-,-,83.9,.,-

# Bioassay records as filed in PubChem BioAssay.
